Hck-Nef inh: inhibitors of Nef-activated human Hck kinase, primary screen, biochemical, Z-Lyte FRET, 384-well, Hck-YEEI. AID 463187, 2010. Tyrosine-protein kinase HCK (Homo sapiens), P08631. 220,000 tested, 0.68% active. inhibition, % at 20 µM. Recombinant Hck-YEEI plus Nef, Z-Lyte FRET kinase assay;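 active means Hck-Nef kinase inhibition above about 50%, limit read from the data; inactive means inhibition below that limit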
Runt-SMMHC FRET: inhibitors of RUNX1 Runt–CBFb-SMMHC binding, primary screen, biochemical, FRET, Cerulean-Runt, Venus-CBFb-SMMHC, uHTS | inhibition, % at 20 µM | Cerulean-Runt/Venus-CBFb-SMMHC FRET ratio 530/480, 1 h | AID 1434, 2008 | Runt-related transcription factor 1 (Homo sapiens) + Core-binding factor subunit beta … | 220,000 tested, 0.74% active;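 active means mean inhibition across duplicate retests at 20 µM reaching about 50%, limit read from the data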;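 further: inhibitors lower the FRET ratio by blocking Runt binding to CBFb-SMMHC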
Target sequence (Q01196 whole entry, looked up): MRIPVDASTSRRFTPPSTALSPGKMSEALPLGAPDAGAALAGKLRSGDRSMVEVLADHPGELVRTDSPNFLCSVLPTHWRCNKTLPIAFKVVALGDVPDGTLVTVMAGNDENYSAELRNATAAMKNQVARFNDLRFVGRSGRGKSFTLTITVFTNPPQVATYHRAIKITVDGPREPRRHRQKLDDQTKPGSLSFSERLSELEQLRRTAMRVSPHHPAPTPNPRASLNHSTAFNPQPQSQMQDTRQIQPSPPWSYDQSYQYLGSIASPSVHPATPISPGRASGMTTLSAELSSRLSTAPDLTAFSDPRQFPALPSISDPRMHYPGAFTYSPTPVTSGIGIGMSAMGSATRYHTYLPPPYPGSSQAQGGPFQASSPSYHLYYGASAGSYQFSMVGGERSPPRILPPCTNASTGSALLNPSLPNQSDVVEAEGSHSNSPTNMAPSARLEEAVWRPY
Target sequence (Q13951 whole entry, looked up): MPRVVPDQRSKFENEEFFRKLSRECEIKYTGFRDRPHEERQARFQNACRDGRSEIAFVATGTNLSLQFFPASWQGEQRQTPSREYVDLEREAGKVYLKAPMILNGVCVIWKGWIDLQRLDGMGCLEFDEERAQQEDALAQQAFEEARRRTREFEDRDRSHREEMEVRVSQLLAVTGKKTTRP
Runt-CBFb FRET: inhibitors of RUNX1 Runt–CBFb binding, primary screen, biochemical, FRET, Cerulean-Runt, Venus-CBFb, uHTS | Runt-related transcription factor 1 (Homo sapiens) + Core-binding factor subunit beta … | Cerulean-Runt/Venus-CBFb FRET ratio 530/480, 1 h | inhibition, % at 20 µM | 220,000 tested, 0.46% active;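 active means inhibition over about 50% at 20 µM in the single-dose screen, limit read from the data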
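Assay system: Cerulean-Runt domain / Medium: Tris 50 mM pH 7.5, KCl, K2SO4, 0.01% BSA / Timing: protein complex preformed 1 h, compound exposure 1 h, room temperature, dark / Measured by: FRET, excitation 422 nm, emission at 530 and 480 nm / Evaluation: loss of energy transfer signal / Control set: 5 µM unlabeled CBFb as full-inhibition high control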
RBBP9 inhibitor: human RBBP9 inhibitors, primary screen, biochemical, fluorescence polarization, FP-Rh probe, HTS. recombinant RBBP9. inhibition, % at 7.94 µM. 220,000 tested, 0.2% active;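 active means inhibition above the campaign mean of all tested compounds plus 3 SD, cut at about 14% in these data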
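Test system: recombinant human RBBP9; Timing: 30 min then 45 min, 25 °C; Detection: fluorescence polarization; Control set: RBBP9 with DMSO as uninhibited control, no-protein wells as full inhibition; Compound dosing: one concentration, 7.94 µM nominal, 0.794% DMSO; Probe or stimulus: FP-Rh activity-based probe, 375 nM before mixing.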
M18AAP inhibitor: PfM18AAP inhibitors, malaria aminopeptidase, primary screen, biochemical, QFRET, recombinant enzyme; M18 aspartyl aminopeptidase (Plasmodium falciparum 3D7); H-Glu-NHMec fluorogenic cleavage; inhibition, % at 7.35 µM; 290,000 tested, 1.2% active; AID 1822, 2009;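 active means inhibition above the campaign mean inhibition over all tested compounds plus 3 SD, cut at about 28% in these data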
RanGTP-Imp inh: inhibitors of RanGTP-importin-beta interaction, primary screen, biochemical, FRET, CFP-Ran, YFP-importin-beta, homogeneous; cell-free CFP-Ran/YFP-importin-beta FRET ratio; 300,000 tested, 1.1% active; AID 2216, 2009; inhibition, % (test concentration not listed); Ran GTPase (GTP-bound) - importin-beta complex;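 active means more than half of the replicate wells show a fall in the fluorescence ratio signal beyond about 16%, limit read from the data, passing the limit was not always enough; inconclusive means exactly half of the replicate wells pass the set limit; inactive means fewer than half of replicates pass the limit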
Numbers stand for hits; . = inactive; ? = inconclusive; / = no result shown; + = active, no number. Hits are enriched below; roughly 2.9% of the tested compounds scored in any of these assays.

SMILES	Hck-Nef inh	Runt-SMMHC FRET	Runt-CBFb FRET	RBBP9 inhibitor	M18AAP inhibitor	RanGTP-Imp inh
CSc1ccc(S(=O)(=O)Nc2ccc(S(=O)(=O)Nc3ccc(C)cc3)cc2)cc1	.	.	.	.	.	.
NNc1ccc(Cl)nn1	.	.	.	.	28.6	.
CC(=O)N(c1ccc(Cl)cc1)c1cn(C(C)=O)c2ccccc12	.	.	.	.	.	?
O=C(CP(=O)(c1ccccc1)c1ccccc1)N/N=C/c1cc(Br)cc(Br)c1O	.	.	.	.	.	21.0
COCCCNC(=O)C(C#N)c1nc2ccccc2nc1N1CCCC1 (stereo unspecified)	.	/	/	.	.	54
COc1ccc(OCc2nnc(SCC(=O)Nc3ccc(C)cc3)o2)cc1	/	/	/	/	.	.
Cc1ccc(Nc2cc(C(=O)NCCCN3CCOCC3)c3ccccc3n2)cc1C	/	/	/	/	.	.
CCCCn1c(N)c(N(CCOC)C(=O)c2c(-c3ccccc3)noc2C)c(=O)[nH]c1=O	/	/	/	/	/	.
CCC(OCC(O)CN1CCN(CCN2C(=O)c3cccc4cccc(c34)C2=O)CC1)c1ccccc1 (stereo unspecified)	.	.	.	.	.	30
O=C(NCCCn1ccnc1)C(Cc1ccccc1)N1C(=O)c2ccccc2C1=O (stereo unspecified)	.	.	.	.	29.5	.
COc1ccc2c(c1)O/C(=C\c1sccc1C)C2=O	.	.	.	.	.	29.0
CCN1/C(=C2\OC(=S)N(C)C2=O)Sc2ccccc21	.	64	.	.	.	.
COc1ccc(Cl)cc1NC(=O)C1Cc2ccccc2CN1S(C)(=O)=O (stereo unspecified)	/	/	/	/	28	.
Oc1cc2c(cc1O)[C@@H](c1ccccc1)CNCC2	.	.	.	.	83	/
CNc1nc(-c2ccccc2)cc(C(F)(F)F)c1C#N	68	.	.	.	.	.
COc1ccc(C2C3=C(CC(C)(C)CC3=O)Nc3c2c(=O)[nH]c(=O)n3Cc2ccccc2)cc1OC (stereo unspecified)	.	78.7	55.6	.	.	87.7
COC(/C=C/Nc1ccc(Cl)cc1)=C(C#N)C#N	.	.	.	.	.	26.7
CCOc1ccc(S(=O)(=O)NC(C)C(=O)NCc2cccnc2)cc1 (stereo unspecified)	/	/	/	/	.	.
NC(=O)c1c(NC(=O)c2ccccc2Cl)sc2c1CCC2	/	/	/	/	.	.
CCN(CCCNC(=O)CNC(=O)c1nn(-c2ccc(OC)cc2OC)c(=O)c2ccccc12)c1cccc(C)c1	/	/	/	/	.	.
O=C(NNC(=O)c1cnccn1)c1ccc(Cl)cc1	.	.	.	.	.	.
COc1ccc(NS(=O)(=O)c2cccc(C(=O)NCc3ccco3)c2)cc1	/	/	/	/	/	.
CN(C)CCNc1c2c(c(C#N)c3nc4ccccc4n13)CCCC2	.	62	.	.	.	.
O=c1[nH]c2cc3c(cc2cc1CN(CCc1ccccc1)Cc1nnnn1CC1CCCO1)OCO3 (stereo unspecified)	.	62	.	.	.	.
Cc1cc(-n2c(=O)c(C#N)cc3c(=O)n4ccccc4nc32)no1	+	65	.	.	.	161
Cc1ccccc1-n1c(=O)cc(N2CCc3ccccc3C2)[nH]c1=O	.	76	.	.	.	53
COC(=O)c1c(NC(=O)CN2CCC3(O)CCCCC3C2c2ccc(OC)cc2OC)sc(C)c1C (stereo unspecified)	.	.	.	.	44.1	.
Cc1nnc(N/N=C/c2ccccc2O)n1N	.	.	.	.	.	.
O=c1/c(=C/c2ccco2)sc2n1CN(c1cccc(Br)c1)CN=2	.	.	.	.	.	.
O=C(Nc1ccc(Cl)cn1)c1ccc2nccnc2c1	/	/	/	/	.	.
